These results are taken from ChEMBL document CHEMBL4196063, “A novel synthetic peptide inspired on Lys49 phospholipase A2 from Crotalus oreganus abyssus snake venom active against multidrug-resistant clinical isolates” (2018).

Calls of active or inactive are those of the source. No cut-off for these calls is given here. Where a SMILES comes first, the peptide text is derived from it.

Test [1] deals with Pseudomonas aeruginosa. The test can be described thus: Antibacterial activity against Pseudomonas aeruginosa 31NM at 5.95 to 190 uM after 24 hrs by CLSI broth microdilution method. Format: functional, organism-based. The procedure, abridged: (§1)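 Strains were kept frozen in MHB with 20% glycerol, subcultured in MHB, and grown on Mueller Hinton agar at 37 °C for a day. Peptide was dissolved in medium and serially diluted into MHB in 96-well plates, then bacterial suspension was added (1 × 10⁸ CFU/ml). Plates were held at 37 °C for 24 h and growth inhibition read at 595 nm. Runs were done at least three times, mean ± SD.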

Test [2] deals with Escherichia coli. The test can be described thus: Antibacterial activity against Escherichia coli ATCC 25922 at 5.95 to 190 uM after 24 hrs by CLSI broth microdilution method. Format: functional, organism-based. The procedure, abridged: as §1
Test [3] relates to Staphylococcus aureus. Briefly: Antibacterial activity against Staphylococcus aureus rib1 at 575 uM after 24 hrs by agar well diffusion assay. Format: functional, organism-based. In short, it runs like this:
(§2)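 Agar well diffusion followed Bauer/CLSI with minor changes. Strains were subcultured in MHB and grown on Mueller Hinton agar at 37 °C for a day. Wells were punched aseptically, and 100 μl of peptide in PBS (575 μM) was placed in each well. Plates were incubated at 37 °C for 24 h and inhibition halo diameters measured by caliper. Commercial antibiotics served as positive control, with at least three runs.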

The test system of test [4] is Staphylococcus aureus. The test can be described thus: Antibacterial activity against Staphylococcus aureus BEC9393 at 5.95 to 190 uM after 24 hrs by CLSI broth microdilution method. Format: functional, organism-based. In short, it runs like this:
as §1

Test [5] deals with Staphylococcus aureus. Briefly: Antibacterial activity against Staphylococcus aureus BEC9393 at 575 uM after 24 hrs by agar well diffusion assay. Format: functional, organism-based. In short, it runs like this: as §2
Test [6] concerns Staphylococcus aureus. The test can be described thus: Antibacterial activity against Staphylococcus aureus rib1 at 5.95 to 190 uM after 24 hrs by CLSI broth microdilution method. Type of test: functional, organism-based. In short, it runs like this: as §1
Test [7] deals with Pseudomonas aeruginosa. The test can be described thus: Antibacterial activity against Pseudomonas aeruginosa ATCC 27853 at 5.95 to 190 uM after 24 hrs by CLSI broth microdilution method. Format: functional, organism-based. The procedure, abridged: as §1
In test [8] the test system is Escherichia coli. Briefly: Antibacterial activity against Escherichia coli ATCC 25922 at 575 uM after 24 hrs by agar well diffusion assay. Type of test: functional, organism-based. In short, it runs like this:
as §2

Test [9] deals with Pseudomonas aeruginosa. Briefly: Growth inhibition of Pseudomonas aeruginosa 31NM at 5.95 uM after 24 hrs by CLSI broth microdilution method. Type of test: functional. Particulars: read-out: GI. The procedure, abridged:
(§3)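 Broth microdilution per CLSI. Peptide dissolved in Mueller Hinton broth and serially diluted (5.95–190 μM tested) in MHB. Bacteria were subcultured in MHB and grown on Mueller Hinton agar at 37 °C for a day, then added at 1 × 10⁸ CFU/ml. Incubation 37 °C for 24 h, with growth read at 595 nm. Antibiotic positive and medium negative controls. At least three runs, mean ± SD.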

The test system of test [10] is Pseudomonas aeruginosa. Briefly: Antibacterial activity against Pseudomonas aeruginosa 31NM at 575 uM after 24 hrs by agar well diffusion assay. Format: functional, organism-based. The procedure, abridged: as §2
Test [11] has as its system Pseudomonas aeruginosa. Briefly: Antibacterial activity against Pseudomonas aeruginosa ATCC 27853 at 575 uM after 24 hrs by agar well diffusion assay. Type of test: functional, organism-based. In short, it runs like this:
as §2

For test [12], the system named is Pseudomonas aeruginosa. Briefly: Growth inhibition of Pseudomonas aeruginosa ATCC 27853 at 5.95 uM after 24 hrs by CLSI broth microdilution method. The settings on record: ATCC 27853, 24 h, read-out: GI. Type of test: functional. The procedure, abridged: as §3

Consider `CC[C@H](C)[C@H](NC(=O)[C@H](CCCNC(=N)N)NC(=O)[C@H](Cc1ccc(O)cc1)NC(=O)[C@H](CCCCN)NC(=O)[C@@H](N)CCCCN)C(=O)N[C@@H](Cc1ccc(O)cc1)C(=O)N1CCC[C@H]1C(=O)N[C@@H](CCCCN)C(=O)N[C@@H](Cc1ccccc1)C(=O)N[C@@H](CC(C)C)C(=O)N[C@@H](CS)C(=O)N[C@@H](CCCCN)C(=O)N[C@@H](CCCCN)C(=O)O` (H-KKYRIYPKFLCKK-OH), for which the result in [1], in test [2], in [3], in test [4], in test [5] and in test [6] was Active. Besides, the outcome in test [7], in [8], in test [10] and in test [11] was Active. Moreover, the inhibition of growth at 5.95 µM in [9] amounted to 48%; in test [12], 52%.
Regarding `CC(C)C[C@H](NC(=O)[C@H](Cc1ccccc1)NC(=O)[C@H](CCCCN)NC(=O)[C@@H]1CCCN1C(=O)[C@@H](N)Cc1ccc(O)cc1)C(=O)N[C@@H](CS)C(=O)N[C@@H](CCCCN)C(=O)N[C@@H](CCCCN)C(=O)N1CCC[C@H]1C(=O)O` (H-YPKFLCKKP-OH), the result in test [3], in test [5], in [8], in test [10] and in test [11] was inactive.
